Only some compounds are listed: those with a hit (about 2.4% of all), similar ones and a draw of the others.
A3A deaminase = APOBEC3A ssDNA deaminase inhibitors, primary screen, selectivity assay for APOBEC3G inhibitor project, biochemical, FAM/TAMRA oligo cleavage fluorescence; actives 0.41% (n = 330,000); AID 493011, 2011; recombinant A3A, FAM/TAMRA ssDNA deamination fluorescence; inhibition, % at 20 µM;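 active = at least 40% inhibition at 20 µM here, with at most 30% in a related deaminase screen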
HKDC1 inh = HKDC1 hexokinase inhibitors, primary screen, biochemical, fluorescence, uHTS; Q2TB90; recombinant HKDC1, G6PDH/diaphorase resazurin coupled fluorescence; inhibition, % at 20 µM; actives 0.16% (n = 340,000); AID 493160, 2011;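 active = inhibition above about 35% when tested at 20 µM, limit read from the data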
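Test system: recombinant HKDC1 (HK5) hexokinase enzyme, produced in-house; Amount: enzyme 5 µg/mL final; Buffer or medium: Tris pH 8.0 buffer with MgCl2, Tween-20, BSA, BME; Reagent: glucose and ATP substrates; Doses: 20 µM test compound, 1% DMSO; Incubation: 90 min reaction incubation at room temperature, dark; Detection: resorufin fluorescence at 613 nm.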
SUMO HTRF inh = inhibitors of in vitro SUMOylation cascade, primary screen, biochemical, HTRF, uHTS | inhibition, % at 35 µM | actives 0.36% (n = 290,000) | AID 2006, 2009 | SUMO-conjugating enzyme UBC9 (Homo sapiens), P63279 | HTRF SUMOylation assay, SAE1/SAE2 + UBC9; in the data active = inhibition above about 50%, passing the limit was not always enough
Target sequence (P63279 whole entry, looked up): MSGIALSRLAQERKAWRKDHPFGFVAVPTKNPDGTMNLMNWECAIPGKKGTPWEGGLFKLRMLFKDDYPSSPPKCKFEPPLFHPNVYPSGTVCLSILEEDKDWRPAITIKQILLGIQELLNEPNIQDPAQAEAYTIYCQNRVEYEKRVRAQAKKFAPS
APOBEC3G inh = APOBEC3G DNA deaminase inhibitors, primary screen, biochemical, fluorescence, single-stranded DNA substrate, uHTS; inhibition, % at 20 µM; recombinant A3G, ssDNA deamination FAM/TAMRA fluorescence; actives 0.28% (n = 330,000); DNA dC->dU-editing enzyme APOBEC-3G (Homo sapiens), Q9HC16;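 active = inhibition of at least 40% at 20 µM, with no more than 30% in the related APOBEC3A deaminase screen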
Target sequence (Q9HC16 whole entry, looked up): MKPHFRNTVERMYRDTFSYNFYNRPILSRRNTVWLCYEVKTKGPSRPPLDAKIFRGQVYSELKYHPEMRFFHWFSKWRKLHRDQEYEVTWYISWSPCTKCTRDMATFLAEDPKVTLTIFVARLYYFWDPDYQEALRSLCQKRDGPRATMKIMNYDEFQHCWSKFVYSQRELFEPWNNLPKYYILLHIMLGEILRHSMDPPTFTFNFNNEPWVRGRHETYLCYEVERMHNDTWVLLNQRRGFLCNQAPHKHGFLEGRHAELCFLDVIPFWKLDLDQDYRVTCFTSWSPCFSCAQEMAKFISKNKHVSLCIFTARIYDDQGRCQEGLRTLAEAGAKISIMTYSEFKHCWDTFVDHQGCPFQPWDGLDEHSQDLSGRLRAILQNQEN
PfG6PD inh = PfG6PD enzyme inhibitors, primary screen, biochemical, fluorescence intensity, uHTS; glucose-6-phosphate dehydrogenase-6-phosphogluconolactonase (Plasmodium falciparum 3D7); PfGluPho enzyme, NADPH resazurin-diaphorase fluorescence; inhibition, % at 20 µM; actives 0.78% (n = 350,000);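 active = inhibition reaching at least a set limit at 20 µM in the primary screen, cut at about 59% in these data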
PfM18AAP inh = PfM18AAP inhibitors, malaria aminopeptidase, primary screen, biochemical, QFRET, recombinant enzyme | actives 1.2% (n = 290,000) | H-Glu-NHMec fluorogenic cleavage | AID 1822, 2009 | inhibition, % at 7.35 µM;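 active = inhibition above the campaign mean inhibition over all tested compounds plus 3 SD, cut at about 28% in these data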
PfG6PD confirm = PfG6PD inhibitors, hit retest, confirmation, biochemical, fluorescence intensity, single concentration. AID 504753, 2011. shares compounds with PfG6PD inh. recombinant PfGluPho, NADPH-diaphorase-resazurin fluorescence. inhibition, % at 20 µM. actives 34% (n = 2,400);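 active = inhibition of at least 50% at 20 µM in any single replicate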
Diaph ctr 10uM = diaphorase inhibitors and chemical oxidizers, confirmation, counter-screen for P. falciparum G6PD inhibitor project, biochemical, fluorescence intensity, 10 µM NADPH; shares compounds with PfG6PD inh; diaphorase-coupled resazurin reduction, NADPH 10 uM; inhibition, % at 20 µM; actives 39% (n = 820); AID 504862, 2011;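 active = average inhibition reaching 50% or more with the compound at 20 µM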;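 note: resorufin red fluorescence formed as diaphorase reduces resazurin using NADPH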
Diaphorase 30uM = diaphorase inhibitors and chemical oxidizers, confirmation, counter-screen for P. falciparum G6PD inhibitor project, biochemical, fluorescence intensity, 30 µM NADPH. shares compounds with PfG6PD inh. Diaphorase/resazurin coupled assay, resorufin fluorescence. inhibition, % at 20 µM. actives 29% (n = 820);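 active = inhibition averaging 50% or more, tested at 20 µM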
Large screens that a line does not name were inactive (follow-up assays come after a bar, where shown).

COc1cc(C(=O)Nc2scc(-c3ccc(C)cc3)c2C(=O)O)cc(OC)c1OC	PfG6PD inh 76 | PfG6PD confirm inactive
CC(C)(C)NC(NC(=O)Cc1ccccc1)C(Cl)(Cl)Cl (stereo unspecified)	none
Cn1ncc(Br)c1C(=O)N/N=C/c1ccc(OS(=O)(=O)c2ccccc2)cc1	none
COC(=O)Cn1c(=O)sc2ccccc21	none
COC(=O)c1cc(OC)c(OC)cc1NC(=O)c1ccc(OC)c(OC)c1	none
CC(=O)Nc1ccc(NC(=O)C(C)OC(=O)CCCN=C2NS(=O)(=O)c3ccccc32)cc1 (stereo unspecified)	none (no result: SUMO HTRF inh, PfM18AAP inh)
CCCn1c(/N=C/c2ccccc2O)nc2ccccc21	none
Cc1c(/C=C/C(=O)c2ccc(Cl)s2)cnn1C	PfG6PD inh 60 | PfG6PD confirm 52 | Diaph ctr 10uM 63 | Diaphorase 30uM inactive
O=[N+]([O-])c1ccc(O)c2ncccc12	PfG6PD inh 63 | PfG6PD confirm inactive
CN1CCN(S(=O)(=O)c2ccc(N3CCN(c4ccc(O)cc4)CC3)c([N+](=O)[O-])c2)CC1	PfG6PD inh 72 (no result: SUMO HTRF inh, PfM18AAP inh) | PfG6PD confirm inactive
O=C(Nc1nc2ccccc2n1Cc1ccccc1)c1ccco1	PfG6PD inh 80 | PfG6PD confirm inactive
Cc1ccc(/C=C/C(=O)Nc2ccc(Oc3ccccc3)cc2)o1	PfG6PD inh 60.8 (no result: A3A deaminase, APOBEC3G inh) | PfG6PD confirm inactive
Cc1cc(C)nc(NS(=O)(=O)c2ccc(NC(=O)c3ccc(N4C(=O)CCC4=O)cc3)cc2)n1	none
N#Cc1ccc2sn(-c3ccccc3)c(=O)c2c1	PfG6PD inh 126 (no result: A3A deaminase, HKDC1 inh, SUMO HTRF inh, APOBEC3G inh, PfM18AAP inh) | PfG6PD confirm 107 | Diaph ctr 10uM inactive | Diaphorase 30uM inactive
Cc1c(C(=O)c2ccc(F)cc2F)c2ccccn2c1CCC#N	PfG6PD inh 94.5, PfM18AAP inh 29.8 | PfG6PD confirm inactive
O=C(O)CSCC(=O)N1CCN(S(=O)(=O)c2cc(Cl)cc(Cl)c2)CC1	none
O=C(Nc1ccccn1)c1cc2ccccc2cc1O	PfG6PD inh 67 | PfG6PD confirm inactive
COc1ccc(NC(C)C(=O)N/N=C/c2ccccc2OCc2cccc(Br)c2)cc1 (stereo unspecified)	none
COc1cccc(-c2c(C(=O)N/N=C/c3ccncc3)nnn2-c2nonc2N)c1	none
COc1ccc(C(=O)Cc2ccc3c(c2)OCO3)c(O)c1	none
O=C(Nc1nc2ccccc2n1CCN1CCOCC1)c1ccc(Cl)cc1	PfG6PD inh 68 | PfG6PD confirm inactive
O=C(N/N=C/c1ccc(N2CCCCC2)o1)c1ccccc1	none (no result: A3A deaminase, APOBEC3G inh)
COc1ccccc1-n1c(SCC(=O)NCc2ccc3c(c2)OCO3)nc2cc([N+](=O)[O-])ccc21	PfG6PD inh 95.2 | PfG6PD confirm inactive
CCOC(=O)CN1NC2(CCCCCCC2)NC1=S	PfG6PD inh 66 | PfG6PD confirm inactive
CCOC(=O)C1CCN(Cc2nnnn2CCc2ccccc2)CC1	none
C=CC[C@H](CC(=O)NCCO)C(=O)N[C@H](C)COC(=O)[C@@H](CC=C)Cc1ccc(F)cc1	none (no result: SUMO HTRF inh, PfM18AAP inh)
Cc1ccsc1/C=N/NC(=O)c1nnn(-c2nonc2N)c1-c1ccc2c(c1)OCO2	PfG6PD inh 66 | PfG6PD confirm inactive
Cc1ccc2oc3c(c(=O)c2c1)C(c1cccc(Cl)c1)N(CCCN1CCOCC1)C3=O (stereo unspecified)	none (no result: PfM18AAP inh)
Cc1cccc(NC(=O)c2ccc(N(C)C3CCCCC3)c([N+](=O)[O-])c2)n1	PfG6PD inh 60 | PfG6PD confirm inactive
N#Cc1cn(CCCOc2ccccc2)c2ccccc12	PfG6PD inh 61 | PfG6PD confirm inactive
Cc1cc(OCCSc2nnc(-c3cccs3)n2C)ccc1Cl	PfG6PD inh 70.4 | PfG6PD confirm inactive
O=C(Nc1nc(-c2ccccc2)cs1)c1cccnc1	none
COc1ccccc1OCCCn1cc(C#N)c2ccccc21	PfG6PD inh 113 | PfG6PD confirm 69 | Diaph ctr 10uM 65 | Diaphorase 30uM 58
N#Cc1cc([N+](=O)[O-])ccc1Oc1cccc(/C=N/NC(=O)c2cccc(Cl)c2)c1	PfG6PD inh 119 | PfG6PD confirm 62 | Diaph ctr 10uM 60 | Diaphorase 30uM 59
Cc1nc(Cl)cc(N/N=C/c2ccc(O)cc2)n1	none
CC(C)Cc1nnc(NC(=O)c2cccc(S(=O)(=O)N3CCN(C)CC3)c2)s1	none (no result: SUMO HTRF inh, PfM18AAP inh)
Cc1ccc(S(=O)(=O)c2c(C)nn(C(C)(C)C)c2OC(=O)c2cccs2)cc1	none
O=c1[nH]c(=O)c2[nH]c(=S)[nH]c2[nH]1	PfG6PD inh 66 (no result: A3A deaminase, SUMO HTRF inh, APOBEC3G inh, PfM18AAP inh) | PfG6PD confirm inactive
COc1ccccc1OCCCn1c(C)c(C#N)c2ccccc21	none
O=C(NC1CC1)C1CCN(S(=O)(=O)c2cc([N+](=O)[O-])ccc2Cl)CC1	none (no result: SUMO HTRF inh, PfM18AAP inh)
CCNc1cc2c(cc1O)CCC1C2CCC2(C)C(O)CCC12 (stereo unspecified)	PfG6PD inh 80 (no result: A3A deaminase, SUMO HTRF inh, APOBEC3G inh, PfM18AAP inh) | PfG6PD confirm 50 | Diaph ctr 10uM inactive | Diaphorase 30uM inactive
COc1ccccc1CN(Cc1nc2ccccc2c(=O)[nH]1)S(=O)(=O)c1ccc2ccccc2c1	PfG6PD inh 59 | PfG6PD confirm inactive
Cn1c(=O)cc(N2CCOCC2)[nH]c1=O	none
O=C(c1ccc(S(=O)(=O)NCc2ccco2)cc1)N1CCN(Cc2ccccc2F)CC1	none (no result: SUMO HTRF inh, PfM18AAP inh)
CCOc1cccc(-c2c(C(=O)N/N=C/c3ccc(C)s3)nnn2-c2nonc2N)c1	PfG6PD inh 67 | PfG6PD confirm inactive
O=C1Nc2cc(C(=O)NCCCN3CCCC3)ccc2S/C1=C\c1ccccc1	PfG6PD inh 105.0 | PfG6PD confirm 98.1 | Diaph ctr 10uM inactive | Diaphorase 30uM inactive

Screens (PubChem)
